{"data": "Measured values gathered from unrelated publications", "organism": "Trypanosoma cruzi", "observed": "parasite growth", "notes": "intracellular, amastigote", "note": "Compare with care: the assays were run in different laboratories."}
{"Compound": "O=C(N[C@@H](Cc1ccccc1)C(=O)c1cn(COCc2ccccc2)nn1)[C@H](Cc1ccccc1)NC(=O)N1CCOCC1", "strain": "TULAHUEN", "endpoint": "IC50", "value": "32.2 µM"}
{"Compound": "O=C(N[C@H](Cc1c[nH]c2ccccc12)C(=O)Nc1ccncc1)c1ccc(-c2cc(F)ccc2F)cc1F", "technique": "imaging", "cells": "C2C12", "time": "72 h", "endpoint": "EC50", "value": "0.0013 µM"}
{"Compound": "O=C(N[C@@H](Cc1ccccc1)C(=O)c1nccs1)[C@H](Cc1ccccc1)NC(=O)N1CCOCC1", "strain": "TULAHUEN", "endpoint": "IC50", "value": "31.7 µM"}
{"Compound": "O=C(Cn1ccnc1[N+](=O)[O-])NCc1ccccc1", "strain": "TULAHUEN", "time": "6 days", "endpoint": "EC90", "value": "1.64 µM"}
{"Compound": "COc1ccc(Nc2nc(-c3ccco3)nc3ccccc23)cc1", "technique": "imaging", "cells": "U2OS", "endpoint": "IC50", "value": "11.4 µM"}
{"Compound": "COC(=O)c1ccc(NCc2cncn2Cc2ccccc2Cl)cc1-c1ccccc1", "cells": "mouse Fibroblast", "endpoint": "EC50", "value": "0.1 to 1 µM"}
{"Compound": "COc1ccc(Nc2nc(-c3ccncc3)nc3ccccc23)cc1", "technique": "imaging", "cells": "U2OS", "endpoint": "IC50", "value": "24.5 µM"}
{"Compound": "Cc1ccc2nc(-c3ccc(F)c(F)c3)c(CN3CCC(Cc4ccccc4)CC3)n2c1", "strain": "TULAHUEN", "time": "6 days", "endpoint": "EC90", "value": "4.7 µM"}
{"Compound": "c1ccc(C2CCN(c3nc(-c4ccco4)nc4ccccc34)C2)nc1 (stereo not shown)", "technique": "imaging", "cells": "U2OS", "endpoint": "IC50", "value": "50 µM"}
{"Compound": "COC(=O)c1ccc(NCc2cncn2Cc2ccccc2[N+](=O)[O-])cc1-c1ccccc1", "cells": "mouse Fibroblast", "endpoint": "EC50", "value": "0.1 to 1 µM"}
